# Screens from PubChem BioAssay.
# A selection: hits, their analogues and other compounds. The true share with any hit is near 2.1%.
# FXIa inh: blocks human coagulation factor XIa protease activity; actives 0.14% (n = 220,000); AID 798; P03951; inhibition, % at 5 µM; purified FXIa, Boc-Glu-Ala-Arg-AMC fluorogenic substrate;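 active = inhibition of at least 40%; inactive = inhibition below 40%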;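 also: fluorescence of freed AMC excited at 355 nm; 0% = enzyme without compound and 100% = no enzyme blank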
# hK5 inh: inhibitors of human kallikrein 5; Q9Y337; recombinant hK5, fluorogenic AMC substrate cleavage; inhibition, % at 5 µM; actives 0.59% (n = 210,000); AID 873;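 active = inhibition of 40% or more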;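 also: 0% = enzyme controls without compound and 100% = no-enzyme blanks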
# Target sequence (Q9Y337 67-293 limits assumed): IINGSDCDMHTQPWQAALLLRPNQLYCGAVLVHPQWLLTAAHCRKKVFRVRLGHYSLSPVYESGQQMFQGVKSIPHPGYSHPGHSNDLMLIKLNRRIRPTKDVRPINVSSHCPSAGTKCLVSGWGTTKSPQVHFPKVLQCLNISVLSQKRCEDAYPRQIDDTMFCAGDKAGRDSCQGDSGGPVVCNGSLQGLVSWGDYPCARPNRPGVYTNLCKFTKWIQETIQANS
# FXIIa inh 1536: factor XIIa (human) inhibition. AID 800. purified FXIIa, Boc-QGR-AMC fluorogenic substrate, 2 h. actives 0.3% (n = 220,000). inhibition, % at 5 µM. P00748; in the data active = inhibition above about 40%;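 also: 0% = enzyme with no compound and 100% = blank without enzyme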
# Thrombin inh: blocks human thrombin protease activity. inhibition, % at 5 µM. P00734. actives 0.26% (n = 220,000). alpha-thrombin, Boc-VPR-AMC fluorogenic substrate cleavage;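 active = inhibition at or above 40%; inactive = inhibition below 40%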;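 also: 0% = enzyme with no compound and 100% = wells without enzyme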
#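 signal = AMC fluorescence, 355/460 nm | material = human alpha-thrombin enzyme | control set = enzyme without compound as high, wells lacking enzyme as low | times = reaction at room temperature | read-out basis = percent inhibition scaled between no-compound controls and no-enzyme blanks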
# EP2 antag: inhibitors of human EP2 prostaglandin E2 receptor | P43116 | C6 glioma cells expressing human EP2, cAMP TR-FRET; cells stimulated with saturating PGE2 | inhibition, % at 25 µM | actives 0.52% (n = 260,000) | AID 1422;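 active = percent inhibition above 40 after rounding to a whole number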;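 also: rat C6 glioma host cells with rolipram phosphodiesterase inhibitor present; the protocol text gives 20 µM as final concentration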
# Target sequence (P43116 whole entry, looked up): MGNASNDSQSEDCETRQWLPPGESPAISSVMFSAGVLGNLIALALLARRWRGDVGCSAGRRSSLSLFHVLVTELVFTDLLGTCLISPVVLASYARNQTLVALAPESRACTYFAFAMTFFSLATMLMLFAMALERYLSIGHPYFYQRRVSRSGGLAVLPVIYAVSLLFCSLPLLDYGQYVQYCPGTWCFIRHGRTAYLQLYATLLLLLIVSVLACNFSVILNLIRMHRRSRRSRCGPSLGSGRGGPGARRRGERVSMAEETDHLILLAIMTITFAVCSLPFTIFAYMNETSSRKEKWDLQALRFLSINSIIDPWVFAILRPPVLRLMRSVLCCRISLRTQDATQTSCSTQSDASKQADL
# EP2 modulator: modulates human prostaglandin E2 receptor EP2 signaling; AID 940; EP2-expressing cells, cAMP HTRF FRET, PGE2 co-stimulation; P43116; induction, % at 25 µM; actives 0.83% (n = 260,000);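 active = compounds whose cAMP rise, as percent of the full-agonist control response, exceeds 60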;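 also: rat C6 glioma line stably carrying human EP2 under a CMV promoter; the protocol text gives 20 µM as final concentration; 100% = response of wells given 1 µM PGE2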
# EP2 confirm: EP2 receptor cAMP induction, counter-screens negative | shares compounds with EP2 modulator | C6 glioma EP2 cells, cAMP HTRF induction; plus low (about EC15) PGE2 agonist | calls only at 20 µM (by protocol) | actives 47% (n = 1,300) | AID 1080;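 active = cAMP induction above 50% in the main assay while under 30% in all four parallel counter assays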;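 also: rat C6 glioma cells stably expressing human EP2 receptor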
# Active calls of the source: *; i = inactive; . = not tested or not shown; + = active, no number.
SMILES,FXIa inh,hK5 inh,FXIIa inh 1536,Thrombin inh,EP2 antag,EP2 modulator,EP2 confirm
Cn1c(=O)c2c(nc(SCC(=O)N3CCc4ccccc4C3)n2C)n(C)c1=O,-6,-8,2,-8,8,82*,i
Cn1c(=O)[nH]c(=O)c2c1nc(CN1CCN(c3ccc(F)cc3)CC1)n2CCCc1ccccc1,-2,-7,13,3,7,36,.
C=CCSc1nc2ccccc2c(=O)n1Cc1ccco1,.,.,.,.,6,70*,i
Nc1ccccc1CCCC(=O)O,.,.,.,.,12,107*,i
COc1ccc(-c2cc(C(F)(F)F)nc(NC3CCCC3)n2)cc1OC,6,6,22,2,8,68*,i
CC(C(=O)NCc1ccccc1)N(C(=O)c1snc(C(N)=O)c1N)c1cccc(O)c1 (stereo unspecified),.,.,.,.,9,-85,.
C=CCn1c(SCC(N)=O)nc(C)cc1=O,4,-8,18,2,12,68*,i
Cn1c(CNc2ccc(F)cc2)nnc1SCC(=O)NNC(=O)Cc1ccccc1,-4,-4,3,-7,8,51,i
Cc1nn(-c2ccccc2)c2[nH]c(=O)c(CNc3ccc(F)c(Cl)c3)cc12,.,.,.,.,20,-22,.
Cc1ccc(Cl)cc1NC(=S)N(Cc1ccco1)C(C)c1cccs1 (stereo unspecified),-8,1,-1,2,5,63*,i
Cc1ccc(C)c(NC(=S)N(Cc2ccco2)C(C)c2cccs2)c1 (stereo unspecified),-2,-10,13,4,5,68*,i
O=C(Cc1c(F)cccc1Cl)Nc1ccccc1N1CCCCC1,1,-2,4,-5,5,75*,+
CC(OC(=O)c1cccs1)C(=O)NCc1ccc2c(c1)OCO2 (stereo unspecified),-5,-6,-3,-7,4,11,.
COC(=O)c1c(NC(=O)c2cccc(F)c2)sc(C(=O)Nc2ccccc2OC)c1C,.,.,.,.,13,4,.
CCN(CC)CCCNc1cc(C)nc2c(-c3ccc(OC)cc3)c(C)nn12,.,.,.,.,.,-42,.
COc1ccc(N2C(=O)N(Cc3ccc(C)cc3)c3ccccc3S2(=O)=O)cc1,-2,-6,9,-9,4,79*,+
O=C(CN(C1CCCCC1)S(=O)(=O)c1ccc(Cl)cc1)NCc1ccccn1,.,.,.,.,10,7,.
Cc1occc1-c1nnc(SCC(=O)Nc2ccccc2N2CCCCC2)n1C,3,-11,18,4,7,55,i
CCCCCOC(=O)c1[nH]c2c(c1C)C(=O)C(C(=O)OC)C(C)C2 (stereo unspecified),4,-3,15,2,12,91*,+
Cc1cc(-c2cnc(C)nc2C2CCCN(C(=O)C(C)(C)C)C2)on1 (stereo unspecified),.,.,.,.,.,-3,.
CN(C)c1ccc(P(=O)(OCc2ccccc2)C(O)c2ccncc2)cc1 (stereo unspecified),11,-9,23,3,.,-10,.
COc1ccc(F)cc1S(=O)(=O)N1CCN(c2ccc(F)cc2)CC1,.,.,.,.,1,-59,.
CCSC1=N/C(=C\c2ccccc2)C(=O)N1c1ccc(OC)cc1,-2,4,4,-10,6,79*,+
O=C(O)CNC(=S)N(Cc1ccccc1)Cc1cccs1,-5,-5,2,-13,10,-10,.
COc1ccc(CN2C(=O)CN=C2Nc2cc(C)ccc2C)cc1,6,-8,7,2,10,70*,i
SMILES,FXIa inh,hK5 inh,FXIIa inh 1536,Thrombin inh,EP2 antag,EP2 modulator,EP2 confirm
Cc1cc(C)nc(SCC(=O)c2cc3ccccc3oc2=O)n1,4,-13,-2,-6,7,6,.
CCC(C)OC(=O)C1=C(C)NC2=C(C(=O)CC(c3ccc(OC)c(OC)c3)C2)C1c1ccc(C)o1 (stereo unspecified),.,.,.,.,12,9,.
C#CC(=O)N(c1cnc2ccccc2c1)C(C(=O)NC1CCCCC1)c1ccc(F)cc1 (stereo unspecified),.,.,.,.,17,-78,.
NS(=O)(=O)c1ccc(NCc2cnc3ccccc3n2)cc1,.,.,.,.,10,71*,i
Cc1cc(C)nc(SCc2nnc(SCC(=O)N3CCCCC3C)n2Cc2ccco2)n1 (stereo unspecified),.,.,.,.,5,13,.
CCCC(C(=O)NC1CCCC1)N(C(=O)c1snc(C(N)=O)c1N)C1CCCCC1 (stereo unspecified),.,.,.,.,16,45,.
CCOc1ccc(OCC)c(NCc2cc3c(C)nn(-c4ccccc4)c3[nH]c2=O)c1,.,.,.,.,6,-7,.
CCCCCCn1c(COc2ccccc2F)nnc1SCC(=O)N1c2ccccc2NC(=O)C1(C)C,9,1,13,2,11,64*,i
CCCn1c2ccccc2c2nc3ccccc3nc21,-2,-25,11,4,20,78*,+
C=CCSc1nccc(-c2cc(Cl)sc2Cl)n1,-1,-2,4,-2,17,67*,i
CCn1cc(C(=O)N[C@@H](C)Cn2nnc3ccccc32)cn1,.,.,.,.,13,-9,.
CCC(=O)Oc1ccc(C(CC)C(CC)c2ccc(OC(=O)CC)cc2)cc1 (stereo unspecified),0,-10,10,-3,9,69*,+
CC(C)c1nc(SCC(=O)Nc2nc3ccccc3s2)c2ccccc2n1,.,.,.,.,10,12,.
CCOC(=O)c1ccccc1NC(=O)COc1ccccc1,-4,-11,7,3,8,79*,i
C=CCn1c(SCC(=O)Nc2ccc(C)cc2)nnc1-c1ccncc1,.,.,.,.,11,-31,.
C=CCN1C(=O)N(/C=C/C)c2cccc3cccc1c23,-4,-3,-4,0,6,68*,+
Cc1ccc(-c2nc3ccccc3nc2Cl)cc1,-5,-6,-1,-6,8,65*,i
O=C(/C(N=Nc1cccc(C(F)(F)F)c1)=C(/O)c1cccs1)C(F)(F)F,9,5,6,0,7,-8,.
Cc1ccc(-c2nn3c(C)nnc3s2)cc1NC(=O)c1cccc2ccccc12,.,.,.,.,16,10,.
C=C1CCC(=O)C(C)CCC2C1CC2(C)C (stereo unspecified),.,.,.,.,11,10,.
CCCc1cc(-c2[nH]ncc2-c2ccc3c(c2)OCCCO3)c(O)cc1OC,4,-19,18,-1,13,28,.
O=c1c2oc3ccccc3c2[nH]c(=S)n1-c1ccccc1,6,-6,10,-5,13,71*,i
Cc1cc(C)nc(SCCn2c(N3CCCCCC3)nc3c2c(=O)n(C)c(=O)n3C)n1,.,.,.,.,4,-82,.
Cc1ccc(Cn2c(Cc3ccccc3)nc3ccccc32)cc1,-6,-7,8,-5,4,80*,+
C=CCSc1ncnc2sc(C)c(C)c12,2,-11,0,-6,3,55,i
C=CCOc1ccc2c(c1)C(=NO)c1cc(OCC=C)ccc1-2,16,9,22,4,8,83*,+
